# Columns and labels:
# [1] = target: Platelet-derived growth factor receptor alpha (Homo sapiens) (UniProt P16234); assay: Binding affinity to wild-type human partial length PDGFRA (V575 to D1002 residues) expressed in mammalian expression system assessed as remaining unbound target protein level at 1000 nM by Kinomescan method relative to control
# [2] = target: Serine/threonine-protein kinase PLK4 (Homo sapiens) (UniProt O00444); assay: Binding affinity to wild-type human partial length PLK4 (M1 to S273 residues) expressed in mammalian expression system assessed as remaining unbound target protein level at 1000 nM by Kinomescan method relative to control
# Sequence of Serine/threonine-protein kinase PLK4 (Homo sapiens) (O00444 whole entry, the tested form may be a part): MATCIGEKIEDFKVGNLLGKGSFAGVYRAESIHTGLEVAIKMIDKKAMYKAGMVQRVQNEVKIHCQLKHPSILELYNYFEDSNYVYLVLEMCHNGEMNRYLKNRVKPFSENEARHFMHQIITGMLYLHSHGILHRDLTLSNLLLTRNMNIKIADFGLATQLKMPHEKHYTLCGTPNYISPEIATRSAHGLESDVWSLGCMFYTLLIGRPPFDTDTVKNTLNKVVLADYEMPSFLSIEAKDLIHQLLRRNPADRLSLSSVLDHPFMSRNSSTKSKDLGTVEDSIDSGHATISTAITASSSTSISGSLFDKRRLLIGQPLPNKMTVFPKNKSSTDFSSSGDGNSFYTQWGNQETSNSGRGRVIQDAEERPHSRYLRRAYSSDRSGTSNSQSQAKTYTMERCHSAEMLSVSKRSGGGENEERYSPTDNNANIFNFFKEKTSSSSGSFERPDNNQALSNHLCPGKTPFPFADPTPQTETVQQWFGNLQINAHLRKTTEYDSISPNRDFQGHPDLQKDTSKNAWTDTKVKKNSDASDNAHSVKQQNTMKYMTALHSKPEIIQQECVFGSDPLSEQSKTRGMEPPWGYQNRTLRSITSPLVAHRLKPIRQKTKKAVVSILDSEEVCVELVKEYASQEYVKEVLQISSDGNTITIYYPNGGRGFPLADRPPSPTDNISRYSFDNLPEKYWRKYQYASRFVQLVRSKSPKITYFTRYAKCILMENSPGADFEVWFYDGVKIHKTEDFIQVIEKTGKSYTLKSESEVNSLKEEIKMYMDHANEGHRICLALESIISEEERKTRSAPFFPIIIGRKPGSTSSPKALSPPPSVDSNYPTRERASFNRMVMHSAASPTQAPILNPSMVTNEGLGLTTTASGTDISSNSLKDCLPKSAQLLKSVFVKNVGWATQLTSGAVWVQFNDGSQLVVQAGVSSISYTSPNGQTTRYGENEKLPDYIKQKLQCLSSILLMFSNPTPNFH
# [3] = target: ALK tyrosine kinase receptor (Homo sapiens) (UniProt Q9UM73); assay: Binding affinity to wild-type human partial length ALK (I1088 to E1409 residues) expressed in mammalian expression system assessed as remaining unbound target protein level at 1000 nM by Kinomescan method relative to control
# Sequence of ALK tyrosine kinase receptor (Homo sapiens) (Q9UM73 19-1620 limits assumed): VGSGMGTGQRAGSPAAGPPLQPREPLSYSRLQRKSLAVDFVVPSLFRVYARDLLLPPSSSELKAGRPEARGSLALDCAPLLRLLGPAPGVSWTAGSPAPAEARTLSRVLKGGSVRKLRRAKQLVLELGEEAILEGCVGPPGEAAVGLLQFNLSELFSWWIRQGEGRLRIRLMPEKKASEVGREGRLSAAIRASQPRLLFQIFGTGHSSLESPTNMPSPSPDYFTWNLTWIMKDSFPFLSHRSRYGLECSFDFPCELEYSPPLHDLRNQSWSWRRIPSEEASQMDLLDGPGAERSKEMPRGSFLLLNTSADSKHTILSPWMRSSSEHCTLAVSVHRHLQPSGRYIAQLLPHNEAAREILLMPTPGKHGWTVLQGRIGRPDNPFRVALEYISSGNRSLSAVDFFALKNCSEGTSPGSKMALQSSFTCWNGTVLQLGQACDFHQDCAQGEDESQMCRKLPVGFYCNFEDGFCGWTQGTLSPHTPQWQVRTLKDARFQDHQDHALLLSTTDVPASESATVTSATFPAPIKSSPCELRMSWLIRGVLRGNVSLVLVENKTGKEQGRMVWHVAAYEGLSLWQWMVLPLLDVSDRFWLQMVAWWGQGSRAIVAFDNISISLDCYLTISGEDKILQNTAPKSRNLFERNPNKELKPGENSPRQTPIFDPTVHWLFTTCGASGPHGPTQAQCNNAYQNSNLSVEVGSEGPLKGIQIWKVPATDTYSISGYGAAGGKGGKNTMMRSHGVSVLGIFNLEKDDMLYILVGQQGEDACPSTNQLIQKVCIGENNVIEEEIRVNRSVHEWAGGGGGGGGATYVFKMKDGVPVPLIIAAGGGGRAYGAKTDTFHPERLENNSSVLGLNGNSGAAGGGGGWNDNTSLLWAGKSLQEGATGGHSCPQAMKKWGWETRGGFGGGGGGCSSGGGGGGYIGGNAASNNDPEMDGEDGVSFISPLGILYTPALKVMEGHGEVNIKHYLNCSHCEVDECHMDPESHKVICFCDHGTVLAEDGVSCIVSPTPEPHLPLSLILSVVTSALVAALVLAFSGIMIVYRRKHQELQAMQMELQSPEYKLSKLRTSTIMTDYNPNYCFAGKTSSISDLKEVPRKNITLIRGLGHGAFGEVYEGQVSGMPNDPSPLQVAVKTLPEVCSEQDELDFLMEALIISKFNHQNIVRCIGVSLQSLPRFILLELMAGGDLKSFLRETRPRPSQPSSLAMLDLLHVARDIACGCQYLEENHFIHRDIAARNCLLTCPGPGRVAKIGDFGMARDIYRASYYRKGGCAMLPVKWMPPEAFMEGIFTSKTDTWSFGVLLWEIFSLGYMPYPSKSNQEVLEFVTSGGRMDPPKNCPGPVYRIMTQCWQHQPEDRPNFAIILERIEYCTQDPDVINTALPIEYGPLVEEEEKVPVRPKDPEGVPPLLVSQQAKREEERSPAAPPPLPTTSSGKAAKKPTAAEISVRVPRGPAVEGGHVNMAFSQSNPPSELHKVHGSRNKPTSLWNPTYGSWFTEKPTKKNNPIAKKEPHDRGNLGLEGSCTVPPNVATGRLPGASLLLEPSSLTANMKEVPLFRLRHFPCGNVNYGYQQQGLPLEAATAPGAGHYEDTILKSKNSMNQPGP
# Method in brief: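 Profiled in a KINOMEscan binding panel with the inhibitor at a single concentration of 1 μM. Binding to each kinase was read out as percent of control, relative to a DMSO control. Strong binders were defined as those with a percent control value below 1.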
# [4] = target: Cyclin-dependent kinase 1/cyclin B1 (Homo sapiens, UniProt P06493); assay: Inhibition of recombinant full length His-tagged human CDK1/CyclinB expressed in baculovirus expression system
# [5] = target: Myosin light chain kinase, smooth muscle (Homo sapiens) (UniProt Q15746); assay: Binding affinity to wild-type human full length MYLK (M854 to E1845 residues) expressed in mammalian expression system assessed as remaining unbound target protein level at 1000 nM by Kinomescan method relative to control
# Method in brief: (§1)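 KINOMEscan competition binding profile across a panel of 468 kinases and mutants, with the inhibitor tested at a single concentration of 1 μM. Binding is reported as percent of control, meaning signal relative to a DMSO control.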
# [6] = Tmax in beagle dog at 2 mg/kg, iv by LC-MS/MS analysis; format: ADME, organism-based, Canis lupus familiaris; conditions: in vivo
# [7] = target: Cyclin-dependent kinase 8 (Homo sapiens) (UniProt P49336); assay: Binding affinity to wild-type human partial length CDK8 (M1 to T360 residues) expressed in bacterial expression system assessed as remaining unbound target protein level at 1000 nM by Kinomescan method relative to control
# CDK3/Cyclin E = CDK3/Cyclin E (Homo sapiens, UniProt Q00526); assay: Inhibition of recombinant GST-tagged human CDK3/cyclin E1; format: protein-complex assay
# Homo sapiens [8] = species on record: Homo sapiens; assay: Selectivity ratio of IC50 for recombinant GST-tagged human CDK3/cyclin E1 to IC50 for recombinant full length His-tagged human CDK9/CyclinT1
# [9] = target: Serine/threonine-protein kinase TAO1 (Homo sapiens) (UniProt Q7L7X3); assay: Binding affinity to wild-type human partial length TAOK1 (M1 to A320 residues) expressed in mammalian expression system assessed as remaining unbound target protein level at 1000 nM by Kinomescan method relative to control
# [10] = target: Phosphorylase b kinase gamma catalytic chain, skeletal muscle/heart isoform (Homo sapiens) (UniProt Q16816); assay: Binding affinity to wild-type human full length PHKG1 (M1 to Y387 residues) expressed in bacterial expression system assessed as remaining unbound target protein level at 1000 nM by Kinomescan method relative to control; method in brief: as §1
# [11] = MRT (0 to t) in beagle dog at 2 mg/kg, iv by LC-MS/MS analysis; format: ADME, organism-based, Canis lupus familiaris; conditions: in vivo
# [12] = target: Serine/threonine-protein kinase PAK 1 (Homo sapiens) (UniProt Q13153); assay: Binding affinity to wild-type human partial length PAK1 (S149 to H545 residues) expressed in bacterial expression system assessed as remaining unbound target protein level at 1000 nM by Kinomescan method relative to control
# Canis familiaris = assay: Oral bioavailability in beagle dog at 10 mg/kg by LC-MS/MS analysis; format: ADME, organism-based, Canis lupus familiaris; conditions: in vivo
# [13] = target: Non-receptor tyrosine-protein kinase TYK2 (Homo sapiens) (UniProt P29597); assay: Binding affinity to wild-type human partial length TYK2 JH2 pseudokinase domain (G556 to D888 residues) expressed in mammalian expression system assessed as remaining unbound target protein level at 1000 nM by Kinomescan method relative to control
# Homo sapiens [14] = species on record: Homo sapiens; assay: Selectivity ratio of IC50 for recombinant GST-tagged inactive state of human CDK16 (108 to end residues)/cyclin Y (2 to end residues) to IC50 for recombinant full length His-tagged human CDK9/CyclinT1
# [15] = target: Cyclin-G-associated kinase (Homo sapiens) (UniProt O14976); assay: Binding affinity to wild-type human partial length GAK (G13 to Y338 residues) expressed in bacterial expression system assessed as remaining unbound target protein level at 1000 nM by Kinomescan method relative to control
# [16] = target: Serine/threonine-protein kinase 16 (Homo sapiens) (UniProt O75716); assay: Binding affinity to wild-type human partial length STK16 (G11 to I305 residues) expressed in bacterial expression system assessed as remaining unbound target protein level at 1000 nM by Kinomescan method relative to control
# Sequence of Serine/threonine-protein kinase 16 (Homo sapiens) (O75716 whole entry, the tested form may be a part): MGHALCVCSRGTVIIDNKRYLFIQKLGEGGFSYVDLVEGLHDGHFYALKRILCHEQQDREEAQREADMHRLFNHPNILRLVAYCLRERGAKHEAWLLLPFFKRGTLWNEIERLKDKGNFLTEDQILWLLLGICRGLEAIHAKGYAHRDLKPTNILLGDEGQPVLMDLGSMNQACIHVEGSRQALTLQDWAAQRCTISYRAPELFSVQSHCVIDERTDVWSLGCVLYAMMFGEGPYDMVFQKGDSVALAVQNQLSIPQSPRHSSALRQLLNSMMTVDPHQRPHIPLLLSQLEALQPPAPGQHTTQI
# [17] = target: Serine/threonine-protein kinase TAO3 (Homo sapiens) (UniProt Q9H2K8); assay: Binding affinity to wild-type human partial length TAOK3 (M1 to T316 residues) expressed in mammalian expression system assessed as remaining unbound target protein level at 1000 nM by Kinomescan method relative to control
# [18] = tested on: Phosphatidylinositol 4,5-bisphosphate 3-kinase catalytic subunit alpha isoform (Homo sapiens), P42336 [Q546K]; assay: Binding affinity to human partial length PIK3CA Q546K mutant (R108 to N1068 residues) expressed in mammalian expression system assessed as remaining unbound target protein level at 1000 nM by Kinomescan method relative to control
# Method in brief: (§2)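 KINOMEscan competition-binding profiling across the panel of 468 kinases and mutants, with inhibitor tested at 1 μM. Binding is expressed as percent of control, with DMSO as the reference control.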
# [19] = target: NT-3 growth factor receptor (Homo sapiens) (UniProt Q16288); assay: Binding affinity to wild-type human partial length TRKC (Q531 to G825 residues) expressed in mammalian expression system assessed as remaining unbound target protein level at 1000 nM by Kinomescan method relative to control
# [20] = target: Beta-adrenergic receptor kinase 1 (Homo sapiens) (UniProt P25098); assay: Binding affinity to wild-type human full length GRK2 (M1 to L689 residues) expressed in mammalian expression system assessed as remaining unbound target protein level at 1000 nM by Kinomescan method relative to control; method in brief: as §1
# Sequence of Beta-adrenergic receptor kinase 1 (Homo sapiens) (P25098 whole entry, the tested form may be a part, canonical isoform): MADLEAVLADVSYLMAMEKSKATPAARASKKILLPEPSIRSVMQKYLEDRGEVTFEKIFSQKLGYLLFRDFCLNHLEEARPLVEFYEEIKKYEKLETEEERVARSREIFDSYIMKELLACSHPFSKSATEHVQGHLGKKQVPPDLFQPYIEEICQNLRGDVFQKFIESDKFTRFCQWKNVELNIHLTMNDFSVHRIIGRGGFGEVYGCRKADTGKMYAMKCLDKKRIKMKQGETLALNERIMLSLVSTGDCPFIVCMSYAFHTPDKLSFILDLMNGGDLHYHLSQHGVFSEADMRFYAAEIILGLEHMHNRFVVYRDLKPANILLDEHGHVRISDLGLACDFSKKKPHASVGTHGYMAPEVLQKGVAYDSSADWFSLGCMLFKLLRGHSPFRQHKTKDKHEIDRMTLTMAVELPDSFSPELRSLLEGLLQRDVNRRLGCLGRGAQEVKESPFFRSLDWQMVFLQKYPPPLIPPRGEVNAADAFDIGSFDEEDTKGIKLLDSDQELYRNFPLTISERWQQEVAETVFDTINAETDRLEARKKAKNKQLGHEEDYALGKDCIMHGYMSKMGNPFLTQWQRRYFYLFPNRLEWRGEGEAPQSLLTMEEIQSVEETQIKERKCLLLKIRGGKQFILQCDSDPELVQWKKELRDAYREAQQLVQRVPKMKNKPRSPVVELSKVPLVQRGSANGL
# [21] = tested on: Phosphatidylinositol 4,5-bisphosphate 3-kinase catalytic subunit alpha isoform (Homo sapiens), P42336 [E542K]; assay: Binding affinity to human partial length PIK3CA E542K mutant (R108 to N1068 residues) expressed in mammalian expression system assessed as remaining unbound target protein level at 1000 nM by Kinomescan method relative to control; method in brief: as §2
# Sequence of Phosphatidylinositol 4,5-bisphosphate 3-kinase catalytic subunit alpha isoform (Homo sapiens), P42336 [E542K] (P42336 whole entry E542K, the tested form may be a part, canonical isoform): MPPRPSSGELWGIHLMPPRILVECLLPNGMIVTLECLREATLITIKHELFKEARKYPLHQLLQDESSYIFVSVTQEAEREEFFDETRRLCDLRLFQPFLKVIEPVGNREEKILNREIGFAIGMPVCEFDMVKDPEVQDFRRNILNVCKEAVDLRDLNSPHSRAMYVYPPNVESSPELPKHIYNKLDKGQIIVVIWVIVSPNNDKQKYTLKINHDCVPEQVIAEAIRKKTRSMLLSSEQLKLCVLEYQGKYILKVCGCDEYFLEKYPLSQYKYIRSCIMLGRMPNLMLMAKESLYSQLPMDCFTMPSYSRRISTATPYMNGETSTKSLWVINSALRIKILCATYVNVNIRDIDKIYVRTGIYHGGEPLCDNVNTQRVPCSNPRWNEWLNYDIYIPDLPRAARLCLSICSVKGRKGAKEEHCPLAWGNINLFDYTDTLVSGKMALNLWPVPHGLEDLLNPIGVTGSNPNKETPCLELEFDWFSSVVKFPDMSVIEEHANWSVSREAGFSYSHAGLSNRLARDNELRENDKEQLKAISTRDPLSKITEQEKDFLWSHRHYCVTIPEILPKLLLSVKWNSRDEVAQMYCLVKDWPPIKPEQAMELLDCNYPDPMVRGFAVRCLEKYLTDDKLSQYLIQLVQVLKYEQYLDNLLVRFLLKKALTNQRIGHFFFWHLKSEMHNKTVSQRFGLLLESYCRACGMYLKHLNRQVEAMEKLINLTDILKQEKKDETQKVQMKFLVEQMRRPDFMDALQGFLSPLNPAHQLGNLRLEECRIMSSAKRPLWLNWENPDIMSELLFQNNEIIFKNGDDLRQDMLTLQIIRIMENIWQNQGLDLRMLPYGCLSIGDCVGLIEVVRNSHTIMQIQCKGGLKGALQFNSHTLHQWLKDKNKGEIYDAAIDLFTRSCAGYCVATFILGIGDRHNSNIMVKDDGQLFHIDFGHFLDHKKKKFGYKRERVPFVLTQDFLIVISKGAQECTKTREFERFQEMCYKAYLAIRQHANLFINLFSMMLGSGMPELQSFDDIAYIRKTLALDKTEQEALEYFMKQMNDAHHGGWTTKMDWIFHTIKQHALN
# [22] = target: Cyclin-dependent kinase 9 (Homo sapiens, UniProt P50750); assay: Binding affinity to wild-type human full length CDK9 (M1 to F372 residues) expressed in bacterial expression system assessed as remaining unbound target protein level at 1000 nM by Kinomescan method relative to control
# Sequence of Cyclin-dependent kinase 9 (P50750 whole entry, the tested form may be a part): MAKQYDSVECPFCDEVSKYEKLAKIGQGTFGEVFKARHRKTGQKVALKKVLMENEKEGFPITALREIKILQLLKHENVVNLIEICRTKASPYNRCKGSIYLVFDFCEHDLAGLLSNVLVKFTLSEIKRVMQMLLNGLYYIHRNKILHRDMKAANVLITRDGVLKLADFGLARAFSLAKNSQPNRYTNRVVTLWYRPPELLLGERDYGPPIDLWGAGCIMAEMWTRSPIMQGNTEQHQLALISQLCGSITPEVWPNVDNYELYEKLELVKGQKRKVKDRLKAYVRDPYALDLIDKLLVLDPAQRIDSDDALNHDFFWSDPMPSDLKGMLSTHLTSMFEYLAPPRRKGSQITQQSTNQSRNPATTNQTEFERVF
# Method in brief: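 KINOMEscan competition binding panel run at 1 μM inhibitor; binding reported as percent of DMSO control (remaining target bound versus vehicle).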
smiles,measurement,setting,value
COCCN[C@H]1CC[C@H](Nc2cc(-c3csc(NCC4(C#N)CCOCC4)n3)c(Cl)cn2)CC1,Activity,[1],100%
same,Activity,[2],100%
same,Activity,[3],96%
same,IC50,[4],1.34 µM
same,Activity,[5],71%
same,Tmax,[6],1.2 min
same,Activity,[7],100%
same,IC50,CDK3/Cyclin E,> 10 µM
same,Ratio IC50,Homo sapiens [8],> 1000
same,Activity,[9],36%
same,Activity,[10],69%
same,MRT last,[11],9.36 h
same,Activity,[12],100%
same,F,Canis familiaris,39.15%
same,Activity,[13],100%
same,Ratio IC50,Homo sapiens [14],300
same,Activity,[15],100%
same,Activity,[16],76%
same,Activity,[17],15%
same,Activity,[18],88%
same,Activity,[19],89%
same,Activity,[20],91%
same,Activity,[21],96%
same,Activity,[22],0.9%
